Measured values as given in ChEMBL document CHEMBL2375244 (J Med Chem, 2013).
Calls of active or inactive are those of the source. The calls are words filed in the database; no cut-off is given here.

How the values were obtained:
[1] = molecular target: CDK4/Cyclin D3 (Homo sapiens) (UniProt P11802+P30281); assay: Inhibition of human CDK4/Cyclin D3 at 0.1 uM incubated for 15 mins prior to substrate addition measured after 90 mins by P33-radiolabeled assay relative to control; format: protein-complex assay
[2] = molecular target: Serine/threonine-protein kinase TAO1 (Homo sapiens) (UniProt Q7L7X3); assay: Inhibition of human TAO1 at 0.1 uM incubated for 15 mins prior to substrate addition measured after 90 mins by P33-radiolabeled assay relative to control
Sequence of Serine/threonine-protein kinase TAO1 (Homo sapiens) (Q7L7X3 whole entry): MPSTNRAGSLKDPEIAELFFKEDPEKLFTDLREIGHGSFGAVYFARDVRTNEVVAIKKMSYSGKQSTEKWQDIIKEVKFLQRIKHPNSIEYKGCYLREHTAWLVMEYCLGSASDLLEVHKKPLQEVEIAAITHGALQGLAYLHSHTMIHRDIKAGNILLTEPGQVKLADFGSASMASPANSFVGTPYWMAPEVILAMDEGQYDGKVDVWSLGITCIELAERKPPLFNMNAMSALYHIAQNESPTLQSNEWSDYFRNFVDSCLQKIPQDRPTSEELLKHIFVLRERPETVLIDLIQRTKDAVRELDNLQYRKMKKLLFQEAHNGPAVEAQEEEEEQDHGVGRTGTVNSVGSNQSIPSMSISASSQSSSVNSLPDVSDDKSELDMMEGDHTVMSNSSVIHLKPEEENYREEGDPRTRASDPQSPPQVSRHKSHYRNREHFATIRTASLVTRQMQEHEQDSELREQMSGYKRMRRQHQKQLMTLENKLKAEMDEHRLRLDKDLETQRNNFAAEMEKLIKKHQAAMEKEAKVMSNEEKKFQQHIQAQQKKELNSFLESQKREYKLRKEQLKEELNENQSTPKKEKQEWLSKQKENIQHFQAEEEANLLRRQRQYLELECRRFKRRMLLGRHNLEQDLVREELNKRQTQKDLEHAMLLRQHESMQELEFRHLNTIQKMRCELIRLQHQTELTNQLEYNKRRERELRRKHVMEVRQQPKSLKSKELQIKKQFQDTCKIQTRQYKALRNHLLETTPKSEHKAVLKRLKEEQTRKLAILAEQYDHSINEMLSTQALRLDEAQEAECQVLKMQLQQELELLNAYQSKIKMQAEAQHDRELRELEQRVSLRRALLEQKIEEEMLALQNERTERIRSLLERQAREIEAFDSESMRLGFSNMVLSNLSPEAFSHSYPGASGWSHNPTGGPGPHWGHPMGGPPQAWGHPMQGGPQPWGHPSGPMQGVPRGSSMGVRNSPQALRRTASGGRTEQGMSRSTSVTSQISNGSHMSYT

[3] = molecular target: Dual specificity protein kinase CLK2 (Homo sapiens) (UniProt P49760); assay: Inhibition of human CLK2 at 0.1 uM incubated for 15 mins prior to substrate addition measured after 90 mins by P33-radiolabeled assay relative to control
Sequence of Dual specificity protein kinase CLK2 (Homo sapiens) (P49760 whole entry, looked up): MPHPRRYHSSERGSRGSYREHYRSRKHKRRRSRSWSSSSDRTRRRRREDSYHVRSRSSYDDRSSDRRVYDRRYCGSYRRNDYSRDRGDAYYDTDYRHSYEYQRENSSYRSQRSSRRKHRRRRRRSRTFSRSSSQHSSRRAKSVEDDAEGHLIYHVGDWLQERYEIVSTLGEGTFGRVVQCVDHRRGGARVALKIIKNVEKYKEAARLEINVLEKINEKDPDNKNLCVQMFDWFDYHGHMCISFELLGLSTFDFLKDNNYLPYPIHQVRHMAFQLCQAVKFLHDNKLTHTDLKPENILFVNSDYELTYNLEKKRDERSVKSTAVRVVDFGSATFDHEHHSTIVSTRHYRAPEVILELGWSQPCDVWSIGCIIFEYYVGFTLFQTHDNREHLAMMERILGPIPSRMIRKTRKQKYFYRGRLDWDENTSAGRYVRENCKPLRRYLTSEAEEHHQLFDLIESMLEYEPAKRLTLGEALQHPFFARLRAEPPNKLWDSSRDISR

[4] = molecular target: Mitogen-activated protein kinase 15 (Homo sapiens) (UniProt Q8TD08); assay: Inhibition of human ERK7 at 0.1 uM incubated for 15 mins prior to substrate addition measured after 90 mins by P33-radiolabeled assay relative to control
Sequence of Mitogen-activated protein kinase 15 (Homo sapiens) (Q8TD08 whole entry): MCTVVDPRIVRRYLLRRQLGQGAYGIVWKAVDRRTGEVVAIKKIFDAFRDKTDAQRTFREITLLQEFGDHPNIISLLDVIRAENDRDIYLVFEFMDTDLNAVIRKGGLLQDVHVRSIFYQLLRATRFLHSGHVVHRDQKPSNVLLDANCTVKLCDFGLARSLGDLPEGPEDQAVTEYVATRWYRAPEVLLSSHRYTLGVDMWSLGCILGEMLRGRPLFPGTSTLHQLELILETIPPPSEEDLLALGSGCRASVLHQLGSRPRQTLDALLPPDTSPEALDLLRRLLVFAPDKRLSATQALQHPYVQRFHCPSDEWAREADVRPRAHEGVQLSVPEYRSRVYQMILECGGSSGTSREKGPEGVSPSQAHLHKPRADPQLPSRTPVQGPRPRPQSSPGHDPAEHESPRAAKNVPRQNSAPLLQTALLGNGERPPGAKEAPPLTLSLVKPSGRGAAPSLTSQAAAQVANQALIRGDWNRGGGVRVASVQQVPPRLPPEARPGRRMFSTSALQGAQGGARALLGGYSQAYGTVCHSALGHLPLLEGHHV

T47D = assay: Cytotoxicity against human T47D cells after 72 hrs by resazurin/resorufin-based fluorescence assay; format: functional, cell-based
NCI-H929 = assay: Induction of apoptosis in human NCI-H929 cells assessed as increase in cleaved caspase-3 level at […] after 24 hrs by FACS flow cytometric analysis relative to control; format: functional
[5] = molecular target: Cyclin-dependent kinase 2 (Homo sapiens) (UniProt P24941); assay: Inhibition of CDK2-mediated Rb phosphorylation at Ser 807/811 in human A673 cells at 0.25 uM after 24 hrs by immunoblotting analysis; format: cell-based
Outline: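 Asynchronously growing A-673 cells at ~70% confluence were exposed for 24 h to increasing concentrations, then lysed. 50 μg protein per lane on 10% SDS-PAGE, transferred to nitrocellulose. Phospho-Rb Ser807/811 antibody, with β-actin as loading control, detected with fluorescent secondary antibodies on an infrared scanner.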

SK-ES1 = assay: Cytotoxicity against human SK-ES-1 cells after 72 hrs by resazurin/resorufin-based fluorescence assay; format: functional, cell-based; conditions: SK-ES1, 72 h
A673 [6] = assay: Induction of apoptosis in human A673 cells assessed as caspase-3 activation after 24 hrs by luminescence assay; format: functional, cell-based; conditions: A673, 24 h
Outline: (§1)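 Caspase-3/7 activation measured with a Caspase-Glo 3/7 luminescent assay. Cells were plated as for the high-throughput viability assay and exposed for 24 h to serial dilutions. EC50 was obtained from the dose-response.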

[7] = molecular target: CDK1/Cyclin A (Homo sapiens) (UniProt P06493+P20248); assay: Inhibition of human CDK1/Cyclin A at 0.1 uM incubated for 15 mins prior to substrate addition measured after 90 mins by P33-radiolabeled assay relative to control; format: protein-complex assay
Sequence of CDK1/Cyclin A (Homo sapiens) (P06493 whole entry, looked up): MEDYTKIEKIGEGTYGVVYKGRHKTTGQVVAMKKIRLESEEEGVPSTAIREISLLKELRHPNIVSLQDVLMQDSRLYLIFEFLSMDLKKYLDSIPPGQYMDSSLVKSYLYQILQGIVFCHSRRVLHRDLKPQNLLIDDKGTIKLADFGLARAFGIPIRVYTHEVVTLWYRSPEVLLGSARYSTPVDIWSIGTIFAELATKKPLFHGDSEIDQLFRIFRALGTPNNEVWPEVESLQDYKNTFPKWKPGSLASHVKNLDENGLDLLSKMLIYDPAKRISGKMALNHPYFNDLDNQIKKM
Sequence of CDK1/Cyclin A (Homo sapiens) (P20248 whole entry, looked up): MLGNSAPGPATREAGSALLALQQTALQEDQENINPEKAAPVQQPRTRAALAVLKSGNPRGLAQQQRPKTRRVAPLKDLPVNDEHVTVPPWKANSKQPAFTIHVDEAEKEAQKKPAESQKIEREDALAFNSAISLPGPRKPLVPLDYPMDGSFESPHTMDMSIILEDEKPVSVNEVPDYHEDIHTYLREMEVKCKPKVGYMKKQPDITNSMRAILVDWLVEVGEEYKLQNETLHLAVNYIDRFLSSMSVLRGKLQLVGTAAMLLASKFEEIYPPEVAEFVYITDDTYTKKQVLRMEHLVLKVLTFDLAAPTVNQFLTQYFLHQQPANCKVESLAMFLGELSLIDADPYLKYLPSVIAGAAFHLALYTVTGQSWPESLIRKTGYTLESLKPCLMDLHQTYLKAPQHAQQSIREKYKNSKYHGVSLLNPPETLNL

BT-549 = assay: Cytotoxicity against human BT549 cells after 72 hrs by resazurin/resorufin-based fluorescence assay; format: functional, cell-based; conditions: BT-549, 72 h
Outline: (§2)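 CellTiter-Blue viability: 1200 cells per well seeded, incubated overnight at 37 °C, 5% CO₂; drugs serially diluted 2:3 in medium, four replicate wells per concentration plus four diluent-only control wells; 72 h exposure; resazurin reduction to resorufin read by fluorescence (579 nm ex/584 nm em). IC50 is the average of three data sets, each using nine concentrations between 0.004 μM and 12.5 μM.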

A673 [8] = assay: Induction of apoptosis in human A673 cells assessed as caspase-3 activation at 0.05 uM to 5 uM after 24 hrs by luminescence assay relative to control; format: functional; outline: as §1
SW872 = assay: Cytotoxicity against human SW872 cells after 72 hrs by resazurin/resorufin-based fluorescence assay; format: functional, cell-based; conditions: SW872, 72 h
[9] = molecular target: CDK2/Cyclin A1 (Homo sapiens) (UniProt P24941+P78396); assay: Inhibition of human CDK2/Cyclin A1 at 0.1 uM incubated for 15 mins prior to substrate addition measured after 90 mins by P33-radiolabeled assay relative to control; format: protein-complex assay
A673 [10] = assay: Cytotoxicity against human A673 cells after 72 hrs by resazurin/resorufin-based fluorescence assay; format: functional, cell-based; conditions: A673, 72 h
CDK1/Cyclin A = CDK1/Cyclin A (Homo sapiens, UniProt P06493); assay: Inhibition of CDK1/Cyclin A (unknown origin)-mediated phosphorylation of peptide substrate incubated for 15 mins prior to substrate addition measured after 90 mins by P33-radiolabeled assay; format: protein-complex assay
Sequence of CDK1/Cyclin A (P06493 whole entry): as the sequence (P06493 whole entry, looked up) above
Sequence of CDK1/Cyclin A (P20248 whole entry, further chain): as the sequence (P20248 whole entry, looked up) above

SK-BR-3 = assay: Cytotoxicity against human SK-BR-3 cells after 72 hrs by resazurin/resorufin-based fluorescence assay; format: functional, cell-based; conditions: SK-BR-3, 72 h; outline: as §2
MDA-MB-468 = assay: Cytotoxicity against human MDA-MB-468 cells after 72 hrs by MTT assay; format: functional, cell-based; conditions: MDA-MB-468, 72 h
Outline: (§3)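 Cells kept in RPMI or DMEM with 10% FBS at 37 °C, 5% CO₂ and allowed to attach overnight; 72 h with increasing inhibitor concentrations; then 1 mg/mL MTT for 3 h, DMSO solubilisation, OD read at 540 nm. Testis lines had culture conditions adapted to them. Dose-response in triplicate, 9 concentrations between 0.02 and 100 μM, averaged.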

CDK2/Cyclin A2 = CDK2/Cyclin A2 (Homo sapiens, UniProt P24941); assay: Inhibition of CDK2/Cyclin A (unknown origin)-mediated phosphorylation of peptide substrate incubated for 15 mins prior to substrate addition measured after 90 mins by P33-radiolabeled assay; format: protein-complex assay
[11] = molecular target: Cyclin-dependent kinase 2/cyclin E1 (Homo sapiens) (UniProt P24864+P24941); assay: Inhibition of human CDK2/Cyclin E at 0.1 uM incubated for 15 mins prior to substrate addition measured after 90 mins by P33-radiolabeled assay relative to control; format: protein-complex assay
[12] = Cytotoxicity against mouse GC-2 cells after 72 hrs by MTT assay; format: functional, cell-based; conditions: GC-2, 72 h; outline: as §3
[13] = Cytotoxicity against human RPMI18226 cells after 72 hrs by resazurin/resorufin-based fluorescence assay; format: functional, cell-based; conditions: RPMI18226, 72 h
[14] = molecular target: Glycogen synthase kinase-3 alpha (Homo sapiens) (UniProt P49840); assay: Inhibition of human GSK3alpha at 0.1 uM incubated for 15 mins prior to substrate addition measured after 90 mins by P33-radiolabeled assay relative to control
Sequence of Glycogen synthase kinase-3 alpha (Homo sapiens) (P49840 2-483 limits assumed): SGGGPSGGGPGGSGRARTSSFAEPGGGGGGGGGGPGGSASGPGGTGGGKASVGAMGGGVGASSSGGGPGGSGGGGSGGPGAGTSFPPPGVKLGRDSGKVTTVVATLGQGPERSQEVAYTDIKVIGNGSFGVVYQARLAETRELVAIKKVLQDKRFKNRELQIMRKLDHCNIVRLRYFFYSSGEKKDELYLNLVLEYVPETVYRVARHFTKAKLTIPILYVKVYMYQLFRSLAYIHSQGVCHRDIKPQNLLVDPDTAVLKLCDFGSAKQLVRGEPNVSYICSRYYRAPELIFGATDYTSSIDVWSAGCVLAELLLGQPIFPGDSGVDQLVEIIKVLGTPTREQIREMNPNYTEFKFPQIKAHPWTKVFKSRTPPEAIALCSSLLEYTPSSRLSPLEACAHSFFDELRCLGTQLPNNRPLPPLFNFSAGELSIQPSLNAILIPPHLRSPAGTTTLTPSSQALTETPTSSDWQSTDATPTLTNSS

[15] = molecular target: Cyclin-dependent kinase 7/ cyclin H (Homo sapiens, UniProt P50613); assay: Inhibition of CDK7/Cyclin H (unknown origin)-mediated phosphorylation of peptide substrate incubated for 15 mins prior to substrate addition measured after 90 mins by P33-radiolabeled assay; format: protein-complex assay
Sequence of Cyclin-dependent kinase 7/ cyclin H (P51946 whole entry): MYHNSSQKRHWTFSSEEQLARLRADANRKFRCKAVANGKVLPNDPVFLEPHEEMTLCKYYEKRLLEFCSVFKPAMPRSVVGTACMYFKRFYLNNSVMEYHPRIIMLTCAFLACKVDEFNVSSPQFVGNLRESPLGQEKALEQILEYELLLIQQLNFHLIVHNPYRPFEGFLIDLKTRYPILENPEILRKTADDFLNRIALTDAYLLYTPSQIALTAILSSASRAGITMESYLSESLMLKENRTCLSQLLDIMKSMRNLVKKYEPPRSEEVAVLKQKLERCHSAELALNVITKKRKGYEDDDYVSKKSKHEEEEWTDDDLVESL
Sequence of Cyclin-dependent kinase 7/ cyclin H (P50613 whole entry): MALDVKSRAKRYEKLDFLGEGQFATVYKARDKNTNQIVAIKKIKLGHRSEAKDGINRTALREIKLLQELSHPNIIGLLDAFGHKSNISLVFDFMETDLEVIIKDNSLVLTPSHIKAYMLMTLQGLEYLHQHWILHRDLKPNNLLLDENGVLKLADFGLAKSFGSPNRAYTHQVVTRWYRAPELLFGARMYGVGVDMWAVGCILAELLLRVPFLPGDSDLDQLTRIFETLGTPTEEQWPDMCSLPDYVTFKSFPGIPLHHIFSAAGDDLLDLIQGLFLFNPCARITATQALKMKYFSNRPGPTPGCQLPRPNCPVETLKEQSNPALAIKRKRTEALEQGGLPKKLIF

[16] = molecular target: CDK6/cyclin D1 (Homo sapiens) (UniProt P24385+Q00534); assay: Inhibition of human CDK6/Cyclin D1 at 0.1 uM incubated for 15 mins prior to substrate addition measured after 90 mins by P33-radiolabeled assay relative to control; format: protein-complex assay
[17] = molecular target: Cyclin-dependent kinase 4/cyclin D1 (Homo sapiens, UniProt P11802); assay: Inhibition of CDK4/Cyclin D1 (unknown origin)-mediated phosphorylation of peptide substrate incubated for 15 mins prior to substrate addition measured after 90 mins by P33-radiolabeled assay; format: protein-complex assay
Sequence of Cyclin-dependent kinase 4/cyclin D1 (P11802 whole entry): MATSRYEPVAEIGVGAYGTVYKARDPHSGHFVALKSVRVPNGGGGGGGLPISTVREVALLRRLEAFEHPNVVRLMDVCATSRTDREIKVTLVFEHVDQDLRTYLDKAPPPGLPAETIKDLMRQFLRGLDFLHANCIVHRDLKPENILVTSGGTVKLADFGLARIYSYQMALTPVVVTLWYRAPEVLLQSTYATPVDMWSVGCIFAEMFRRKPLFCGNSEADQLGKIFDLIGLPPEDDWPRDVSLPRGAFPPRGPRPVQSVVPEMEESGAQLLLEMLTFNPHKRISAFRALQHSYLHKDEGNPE
Sequence of Cyclin-dependent kinase 4/cyclin D1 (P24385 whole entry, further chain): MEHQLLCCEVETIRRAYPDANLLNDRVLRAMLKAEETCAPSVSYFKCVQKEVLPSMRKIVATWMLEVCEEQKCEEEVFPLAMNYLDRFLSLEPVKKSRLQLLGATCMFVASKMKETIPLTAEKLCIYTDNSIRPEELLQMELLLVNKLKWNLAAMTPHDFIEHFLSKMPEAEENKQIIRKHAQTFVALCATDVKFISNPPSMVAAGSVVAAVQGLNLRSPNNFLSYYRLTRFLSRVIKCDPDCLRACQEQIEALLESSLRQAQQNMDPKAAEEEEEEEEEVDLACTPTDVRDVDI

In the case of `Nc1nc(Nc2ccc(S(N)(=O)=O)cc2)sc1C(=O)c1ccccc1[N+](=O)[O-]`, the inhibition [1] is reported as 80%, the inhibition [2] is reported as 60% and the inhibition [3] is reported as 60%. For the same compound, the inhibition [4] was 70%, the IC50 (T47D) was 500 nM and the Activity (NCI-H929) was 26%. For the same compound, the inhibition [5] was “Active”, the IC50 (SK-ES1) was 560 nM and the EC50 (A673 [6]) was 410 nM. The inhibition [7] was 70%, the IC50 (BT-549) was > 10 µM and the Activity (A673 [8]) was 196%. It also gave an IC50 (SW872) of 6.9 µM, an inhibition [9] of 90% and an IC50 (A673 [10]) of 270 nM. For the same compound, the IC50 (CDK1/Cyclin A) was 7.6 nM, the IC50 (SK-BR-3) was 490 nM and the IC50 (MDA-MB-468) was 300 nM. It also gave an IC50 (CDK2/Cyclin A2) of 1.1 nM, an inhibition [11] of 90% and an IC50 [12] of 9 µM. The IC50 [13] was > 10 µM, the inhibition [14] was 75% and the IC50 [15] was > 1000 nM. It also gave an inhibition [16] of 80% and an IC50 [17] of 4 nM.
